Results on two compounds are retold here after ChEMBL document CHEMBL1132225, “Novel antidiabetic and hypolipidemic agents. 3. Benzofuran-containing thiazolidinediones” (J Med Chem, 1999).

Several values for one entry are separate records, joined by “and”; a condition that tells them apart may be missing. Equal values may be shown once. Activity calls are given as the source filed them. The calls are words filed in the database; no cut-off is given here.

Series [1] can be described thus: Pharmacokinetic Parameter, AUC (0-t) is the area under the plasma concentration versus time curve in Female Wistar Rats at 100 mg/kg by po administration. The class given is ADME, organism-based. Conditions: rat. The arrangement: dose 100 mg/kg, route oral.
For series [2], the species on record is Mus musculus. In words: The compound was tested for percent reduction of plasma triglyceride after 6 days of treatment. The class given is functional. The arrangement: concentration or dose not given beside the values.
The nature of series [3]: The half life period in female wistar rats. The class given is ADME, organism-based. Conditions: rat, in vivo. A digest of the protocol:
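Female Wistar rats (200–225 g), fasted 12 h overnight with water, fed 3 h post-dose; single 100 mg/kg oral dose as 0.5% CMC suspension. Retro-orbital blood sampled at multiple times; 0.2 mL plasma extracted, analysed by reverse-phase C18 HPLC with internal standard. Parameters by noncompartmental analysis; mean ± SD, n = 4.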

The nature of series [4]: Pharmacokinetic Parameter, Tmax is the time at which maximum concentration (Cmax) is reached in Female Wistar Rats at 100 mg/kg by po administration. The class given is ADME, organism-based. The conditions noted are these: rat, in vivo. On the set-up: dose 100 mg/kg, route oral.
Series [5] is described as follows: The Tmax values in female wistar rats. The class given is ADME, organism-based. The conditions noted are these: rat, in vivo.
Series [6] concerns Mus musculus. In words: Percent reduction of plasma glucose (PG) after 6 days of treatment. It is the mean of standard deviation observed in plasma glucose (PG) in db/db mice at dose of 100 mg/kg/day. The class given is functional. The conditions noted are these: route oral.
For series [7], the species on record is Rattus norvegicus. In words: The AUC(0-t)values in female wistar rats. The class given is ADME, organism-based. The conditions noted are these: in vivo.
Series [8] relates to Mus musculus. In words: Percent reduction of plasma glucose (PG) after 6 days of treatment. It is the mean of standard deviation observed in plasma glucose (PG) in db/db mice at dose of 30 mg/kg/day. The class given is functional. Conditions: route oral.
The test system of series [9] is Mus musculus. In words: Percent reduction in plasma triglyceride (TG) after 6 days of treatment. It is the mean of standard deviation observed in plasma triglyceride (TG) in db/db mice at dose of 100 mg/kg/day. The class given is functional. Conditions: route oral.
Series [10] in a line: Pharmacokinetic Parameter, Kel is elimination rate constant in Female Wistar Rats at 100 mg/kg by po administration. On the set-up: dose 100 mg/kg, route oral. The class given is ADME, organism-based. Conditions: rat, in vivo.
For series [11], the system named is Mus musculus. The series can be described thus: Percent reduction in plasma triglyceride (TG) after 6 days of treatment. It is the mean of standard deviation observed in plasma triglyceride (TG) in db/db mice at dose of 30 mg/kg/day. The class given is functional. The conditions noted are these: route oral.
The species entered for series [12] is Rattus norvegicus. In words: The AUC(0-infinity) values in female wistar rats. The class given is ADME, organism-based. The conditions noted are these: in vivo. On the set-up: time infinity.
The nature of series [13]: Pharmacokinetic Parameter, half life period measured in Female Wistar Rats at 100 mg/kg by po administration. The class given is ADME, organism-based. The arrangement: dose 100 mg/kg, route oral. The conditions noted are these: rat, in vivo.
Series [14] in a line: The Kel values in female wistar rats. The class given is ADME, organism-based. The conditions noted are these: rat, in vivo.
Series [15] in a line: Pharmacokinetic Parameter, Cmax is observed maximum plasma concentration in Female Wistar Rats at 100 mg/kg by po administration. On the set-up: dose 100 mg/kg, route oral. The class given is ADME, organism-based. The conditions noted are these: rat.
Series [16] is described as follows: Pharmacokinetic Parameter, AUC (0-infinity) is the area under the plasma concentration versus time curve extrapolated to infinity in Female Wistar Rats at 100 mg/kg by po administration. The conditions noted are these: rat, read-out: AUC 0-infinity. On the set-up: time infinity, dose 100 mg/kg, route oral. The class given is ADME, organism-based.
Series [17] in a line: The Cmax values in female wistar rats. The class given is ADME, organism-based. Conditions: rat, in vivo.
Series [18] is filed under the species Mus musculus. The series can be described thus: Percent reduction of plasma glucose after 6 days of treatment (various doses). The class given is functional.
The subject of series [19] is Mus musculus. In words: Percent reduction in plasma triglyceride (TG) after 6 days of treatment. It is the mean of standard deviation observed in plasma triglyceride (TG) in db/db mice at dose of 200 mg/kg/day. The class given is functional. Conditions: route oral.
Series [20] relates to Mus musculus. The series can be described thus: Percent reduction of plasma glucose (PG) after 6 days of treatment. It is the mean of standard deviation observed in plasma glucose (PG) in db/db mice at dose of 200 mg/kg/day. Conditions: route oral. The class given is functional.
Series [21] concerns the target T1, Peroxisome proliferator-activated receptor alpha (Homo sapiens) (UniProt Q07869).
T1 sequence (whole entry): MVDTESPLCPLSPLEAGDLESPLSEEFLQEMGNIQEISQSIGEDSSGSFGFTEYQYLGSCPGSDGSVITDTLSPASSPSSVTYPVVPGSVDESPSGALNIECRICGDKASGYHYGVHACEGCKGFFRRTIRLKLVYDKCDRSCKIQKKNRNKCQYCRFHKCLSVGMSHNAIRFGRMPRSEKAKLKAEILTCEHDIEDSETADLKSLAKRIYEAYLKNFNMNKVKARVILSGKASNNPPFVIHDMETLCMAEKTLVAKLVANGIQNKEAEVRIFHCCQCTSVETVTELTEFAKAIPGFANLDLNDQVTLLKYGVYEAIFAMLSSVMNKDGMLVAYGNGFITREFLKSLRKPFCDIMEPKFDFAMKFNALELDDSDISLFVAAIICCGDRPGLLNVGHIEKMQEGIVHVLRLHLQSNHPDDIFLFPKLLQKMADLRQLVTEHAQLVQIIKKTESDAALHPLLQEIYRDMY
In words: Compound was tested for fold transactivation of human Peroxisome proliferator activated receptor alpha at 50 uM.

Series [22] has as its system Mus musculus. The series can be described thus: Percent reduction in plasma triglyceride (TG) after 6 days of treatment. It is the mean of standard deviation observed in plasma triglyceride (TG) in db/db mice at dose of 30 mg/kg/day; NA = Not Active. The class given is functional, organism-based.
Series [23] relates to Mus musculus. In words: Percent reduction of plasma glucose (PG) after 6 days of treatment. It is the mean of standard deviation observed in plasma glucose (PG) in db/db mice at dose of 30 mg/kg/day; NA = Not Active. The class given is functional, organism-based.

Turning to `Cc1c(C)c2c(c(C)c1OCc1ccccc1)C(CN1CCC[C@H]1COc1ccc(/C=C3\SC(=O)NC3=O)cc1)C(C)(C)O2` (some centres not stated), the AUC(0-t) (usually exposure summed from dosing to a finite time, without extrapolation to infinity) in series [1] was found to be 15500 ng·h/mL. The Reduction in the series filed under Mus musculus [2] was 52% and 38%; in the series listed under Mus musculus [18] it was 66% and 40%. Moreover, the half-life in series [3] and in [13] was 13.1 h in each case. Also, the Tmax in series [4] and in series [5] was 3.5 h in each case. In addition, the PG stood at 66% with Mus musculus [6] and 40% in the series with Mus musculus [8]. The figures for the AUC in the series filed under Rattus norvegicus [7] and in the series listed under Rattus norvegicus [12] were 15500 ng·h/mL and 23600 ng·h/mL, respectively. The values for the TG in the series with Mus musculus [9] and in the series on Mus musculus [11] were 52% and 38%, respectively. For the same compound, the k el in series [10] and in [14] was 1.39e-05 s⁻¹ in each case. In addition, the peak concentration (Cmax) in [15] and in series [17] was 1250 ng/mL in each case. For the same compound, the AUC(0-inf) in series [16] was 23600 ng·h/mL.
For the compound `Cc1c(C)c2c(c(C)c1O)CCC(C)(COc1ccc(CC3SC(=O)NC3=O)cc1)O2` (configuration not stated) [TROGLITAZONE], the TG in the series with Mus musculus [19] came to 50%. The AUC(0-t) in [1] amounted to 25900 ng·h/mL. The figures for the Reduction in the series listed under Mus musculus [2] and in the series listed under Mus musculus [18] were 50% and 26%, respectively. The half-life in series [3] and in series [13] was 4.01 h in each case. The Tmax in [4] and in [5] was 2.25 h throughout. This compound came in with a PG in the series on Mus musculus [20] of 26%. Further, the AUC (as a rule, concentration integrated over time) in the series listed under Rattus norvegicus [7] was found to be 25900 ng·h/mL; in the series listed under Rattus norvegicus [12], 27400 ng·h/mL. The k el in series [10] and in series [14] was 5.56e-05 s⁻¹ throughout. The compound also showed a Transactivation in series [21] of 1.12 fold. The Cmax in [15] and in series [17] was 5470 ng/mL in each case. Moreover, the TG entry in the series with Mus musculus [22] is “inactive”. The AUC(0-inf) in series [16] is 27400 ng·h/mL. In addition, the PG result with Mus musculus [23] is “inactive”.
